Source: ChEMBL document CHEMBL3822453 (J Med Chem, 2016)
Blank lines part the entries; values can stand above or below the molecule they belong to. Calls of active or inactive are those of the source. The calls are words filed in the database; no cut-off is given here.

Key:
[1] = target: T1, DNA repair protein RAD51 homolog 1 (Homo sapiens, UniProt Q06609); assay: Inhibition of human N-terminal 6-histidine/Avi-tagged recombinant RAD51 expressed in Escherichia coli BL21(DE3) assessed as D-loop formation using 5'-32P-labeled 90-mer ssDNA as substrate preincubated for 10 mins followed by substrate addition with subsequent incubation with substrate for 5 mins measured after 20 mins in presence of supercoiled pRS306 dsDNA by agarose gel electrophoresis
T1 sequence (Q06609 whole entry): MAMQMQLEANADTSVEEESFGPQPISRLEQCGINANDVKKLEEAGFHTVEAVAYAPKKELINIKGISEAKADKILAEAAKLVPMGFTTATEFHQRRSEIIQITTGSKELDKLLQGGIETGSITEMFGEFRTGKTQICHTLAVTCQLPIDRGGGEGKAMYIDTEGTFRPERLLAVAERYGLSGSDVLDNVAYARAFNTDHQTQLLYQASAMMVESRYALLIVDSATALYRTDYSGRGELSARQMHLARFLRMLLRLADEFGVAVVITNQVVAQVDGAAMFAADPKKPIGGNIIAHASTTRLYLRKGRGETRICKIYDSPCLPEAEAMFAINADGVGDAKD

[2] = target: T1, DNA repair protein RAD51 homolog 1; assay: Inhibition of Escherichia coli BL21(DE3) expressing human N-terminal 6-histidine/Avi-tagged RAD51 binding to 5'-Alexa488-oligo-dT45 ssDNA preincubated for 40 mins followed by substrate addition measured after 40 mins by fluorescence polarization based microplate method
Method in brief: (§1)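 Human RAD51 preincubated with compound in DMSO at 37 °C for 40 min, then 5'-Alexa488-oligo-dT45 added and incubated another 40 min at 37 °C. Buffer: 20 mM HEPES pH 7.5, 2 mM ATP, 10 mM MgCl2, 0.1 mM TCEP. IC50 from least-squares dose–response fits with standard error.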

[3] = target: T2, DNA repair protein RAD51 homolog 1 (Homo sapiens) (UniProt Q06609); details: 5 to 100 uM
T2 sequence (whole entry): T1 sequence (Q06609 whole entry)

[4] = target: T2, DNA repair protein RAD51 homolog 1 (Homo sapiens); details: 40 uM
[5] = target: T1, DNA repair protein RAD51 homolog 1; assay: Inhibition of Escherichia coli BL21(DE3) expressing human N-terminal 6-histidine/Avi-tagged RAD51 binding to 5'-Alexa488-oligo-dT45 ssDNA at 5 to 100 uM preincubated for 40 mins followed by substrate addition measured after 40 mins by fluorescence polarization based microplate method; details: read-out: Imax
Method in brief: as §1, with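 “TCEP. Final: 0.2 µM RAD51, 2.22 nM ssDNA, 30 mM NaCl, 4% DMSO. Fluorescence polarization read at 485/535 nm.” for “TCEP.”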

[6] = target: T1, DNA repair protein RAD51 homolog 1; assay: Inhibition of RAD51-mediated homologous recombination in human HEK293-DR-GFP cells transfected with pCBASce expressing I-Sce-I after 24 hrs following transfection by 7-aminoactinomycin D staining based flow cytometry
[7] = target: T1, DNA repair protein RAD51 homolog 1; assay: Effect on stabilization of Escherichia coli BL21(DE3) expressing human N-terminal 6-histidine/Avi-tagged RAD51-circular pRS306 virion ssDNA nucleoprotein filament at 30 uM after 40 mins in presence of NaCl by SYBR gold staining based agarose gel electrophoresis; type: ADME
[8] = target: T1, DNA repair protein RAD51 homolog 1; assay: Effect on stabilization of Escherichia coli BL21(DE3) expressing human N-terminal 6-histidine/Avi-tagged RAD51-circular pRS306 virion ssDNA nucleoprotein filament at 100 uM after 40 mins in presence of NaCl by SYBR gold staining based agarose gel electrophoresis; type: ADME
Escherichia coli = assay: (§2) Inhibition of Escherichia coli RecA D-loop activity using 5'-32P-labeled 90-mer ssDNA as substrate up to 100 uM preincubated for 10 mins followed by substrate addition with subsequent incubation with substrate for 5 mins measured after 20 mins in presence of supercoiled pRS306 dsDNA by agarose gel electrophoresis
Method in brief: (§3)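 Yeast Rad51 (1 µM) with Rad52 (2 µM), or E. coli RecA (0.4 µM), preincubated with compound at 37 °C for 10 min. 32P 90-mer ssDNA added with 1 mM MgCl2 for 5 min, then supercoiled pRS306 with MgCl2 raised to 10 mM for 20 min. dsDNA step in 20 mM HEPES pH 7.5, 2 mM ATP, 10 nM ssDNA, 4.5 nM dsDNA. Read by agarose gel and phosphorimaging.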

HEK293 [9] = assay: Induction of single strand annealing activity in human HEK293-SA-GFP cells transfected with pCBASce expressing I-Sce-I up to 40 uM at 24 hrs post transfection by 7-aminoactinomycin D staining based flow cytometry; type: functional, cell-based
Method in brief: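 293-DR-GFP (HR) or 293-SA-GFP (SSA) reporter cells electroporated (325 V, 975 µF) with 37.5 µg/mL I-SceI plasmid pCBASce or empty pCAGGS control. Seeded in complete DMEM + 0.5% DMSO with compound added at transfection, grown out 24 h. Cells resuspended with 1 µg/mL 7-AAD for flow cytometry, dead/apoptotic cells gated out, GFP-positive fraction scored among live cells.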

HEK293 [10] = assay: Effect on RAD51 levels in cytosol of HEK293-DR-GFP cells at 20 uM after 8 hrs by Western blot analysis; type: ADME, cell-based; details: human
Method in brief: (§4)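 Subconfluent 293-DR-GFP cells grown with compound for the indicated time. Fractionated at 4 °C: hypotonic buffer on ice 15 min (cytosol); pellet in hypotonic buffer + 0.5 M NaCl 15 min (soluble nuclear); RIPA extraction three times 5 min, insoluble pellet kept (chromatin). Fractions run on 10% SDS-PAGE, blotted to PVDF, probed with rabbit anti-RAD51 (1:2000) or anti-PCNA (1:1000), read by ECL.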

HEK293 [11] = assay: Effect on RAD51 levels in soluble nuclear fraction of HEK293-DR-GFP cells at 20 uM after 8 hrs by Western blot analysis; type: ADME, cell-based; details: human, hek293, 8 h; method in brief: as §4
[12] = target: T1, DNA repair protein RAD51 homolog 1; assay: Inhibition of IR-induced RAD51 accumulation in HEK293-DR-GFP cells subnuclear foci at 20 uM after 8 hrs by fluorescence microscopy; type: cell-based
Method in brief: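 293-DR-GFP cells grown on coverslips for 2 days, X-irradiated at 1.5 Gy/min, fixed after 0, 2, 4 or 8 h outgrowth. Paraformaldehyde fixation and Triton permeabilization. Stained with rabbit anti-RAD51 plus anti-RPA or anti-γH2AX, DAPI counterstain. At least 100 nuclei scored per condition.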

Saccharomyces cerevisiae [13] = assay: as §2, with “Saccharomyces cerevisiae RAD52” for “Escherichia coli RecA”; method in brief: as §3
HEK293 [14] = assay: Effect on RAD51 levels in chromatin fraction of HEK293-DR-GFP cells at 20 uM after 8 hrs by Western blot analysis; type: cell-based; details: human, hek293, 8 h; method in brief: as §4
MCF7 = assay: Cytotoxicity against human MCF7 cells assessed as cell survival treated with ionizing radiation followed by compound addition after 7 to 11 days by crystal violet staining based colony counting method; type: functional
Method in brief: (§5)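 Cells grown to subconfluence, X-irradiated at 1.5 Gy/min, trypsinized and seeded at 1000–1500 cells/well in complete medium with 0.5% DMSO plus compound at the indicated dose, kept through outgrowth. Incubated 7–11 days until colonies of ≥50 cells. Stained ≥30 min at room temperature in 6% glutaraldehyde + 0.5% crystal violet, then counted automatically. PC-3 grown in DMEM:F12 (1:1) with 10% FCS.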

U2OS = assay: Cytotoxicity against human U2OS cells assessed as cell survival treated with ionizing radiation followed by compound addition after 7 to 11 days by crystal violet staining based colony counting method; type: functional; method in brief: as §5
PC-3 = assay: Cytotoxicity against human PC3 cells assessed as cell survival treated with ionizing radiation followed by compound addition after 7 to 11 days by crystal violet staining based colony counting method; type: functional; method in brief: as §5
Saccharomyces cerevisiae [15] = assay: as §2, with “Saccharomyces cerevisiae RAD51” for “Escherichia coli RecA”; method in brief: as §3
[16] = target: T1, DNA repair protein RAD51 homolog 1; assay: Inhibition of Escherichia coli BL21(DE3) expressing human N-terminal 6-histidine/Avi-tagged RAD51 binding to circular pRS306 virion ssDNA preincubated for 40 mins followed by ssDNA addition measured after 5 mins by agarose gel electrophoresis

Structure (SMILES): c1ccc2c(c1)nc(-c1ccncc1)c1cccn12
IC50 [2]: > 100 µM

Structure (SMILES): c1ccc2c(c1)nc(-c1ccc(N3CCCC3)cc1)c1cccn12
IC50 [1]: > 100 µM

Structure (SMILES): O=[N+]([O-])c1cccc(-c2nc3ccccc3n3cccc23)c1
IC50 [2]: > 100 µM | IC50 [1]: > 100 µM

Structure (SMILES): c1ccc2c(c1)nc(-c1ccc(N3CCOCC3)cc1)c1cccn12
IC50 [2]: > 100 µM | Imax [3]: 68%

Structure (SMILES): COc1ccc2c(c1)NC(c1ccc(N(C)C)cc1)c1cccn1-2 (stereo in doubt; 1) [listing 1 of 2 here]
inhibition [4]: 83% | Imax [3]: 74%

Structure (SMILES): Nc1cccc(-c2nc3ccccc3n3cccc23)c1
IC50 [2]: > 100 µM

Structure (SMILES): FC(F)(F)Oc1ccc(-c2nc3ccccc3n3cccc23)cc1
IC50 [1]: > 100 µM

Structure (SMILES): Oc1ccc(-c2nc3ccccc3n3cccc23)cc1
IC50 [2]: > 100 µM | IC50 [1]: > 100 µM

Structure (SMILES): C1=C(c2nc3ccccc3n3cccc23)CCCC1
IC50 [1]: > 100 µM

Structure (SMILES): COc1ccc2c(c1)NC(c1ccc(N(C)C)cc1)c1cccn1-2 (stereo in doubt; 1) [listing 2 of 2 here]
Emax [5]: 33% | IC50 [6]: 13.1 µM | IC50 [1]: 21.3 µM

Structure (SMILES): c1ccc2c(-c3nc4ccccc4n4cccc34)cccc2c1
IC50 [1]: > 100 µM

Structure (SMILES): O=[N+]([O-])c1ccc(-c2nc3cc(O)ccc3n3cccc23)cc1
IC50 [1]: > 100 µM

Structure (SMILES): Oc1ccc2c(c1)nc(-c1cccnc1)c1cccn12
Imax [3]: 53%

Structure (SMILES): CCNc1ccc(-c2nc3ccccc3n3cccc23)cc1
Activity [7]: Not Active | Activity [8]: Not Active | inhibition (Escherichia coli): inactive | Activity (HEK293 [9]): inactive | Activity (HEK293 [10]): Non-toxic | Activity (HEK293 [11]): Non-toxic | inhibition (INH) [12]: Not Active | inhibition (Saccharomyces cerevisiae [13]): inactive | Activity (HEK293 [14]): Non-toxic | Activity (MCF7): Active | Activity (U2OS): Active | Activity (PC-3): Active | Imax [3]: 91% | inhibition (Saccharomyces cerevisiae [15]): inactive

Structure (SMILES): O=[N+]([O-])c1ccc(-c2nc3ccccc3n3cccc23)cc1
IC50 [2]: > 100 µM | IC50 [1]: > 100 µM

Structure (SMILES): O=C1C(Cl)=C(N2CCOCC2)C(=O)N1c1ccc(Cl)c(Cl)c1
Activity [7]: Active | Activity [16]: Dose-dependent effect

Structure (SMILES): COc1ccc2c(c1)NC(c1ccc(N(C)C)cc1)c1cccn1-2 (racemic)
Imax [3]: 17%

Continued, values first:

IC50 [1]: > 100 µM
Structure (SMILES): COc1ccc2c(c1)nc(-c1ccc([N+](=O)[O-])cc1)c1cccn12

IC50 [2]: > 100 µM | Imax [3]: 74%
Structure (SMILES): COc1ccc2c(c1)nc(-c1cccnc1)c1cccn12

Imax [3]: 100%
Structure (SMILES): COc1ccc2c(c1)nc(-c1ccc(N)cc1)c1cccn12

Imax [3]: 13%
Structure (SMILES): COc1ccc2c(c1)nc(-c1ccc(O)cc1)c1cccn12

IC50 [1]: > 100 µM
Structure (SMILES): CN(C)c1ccc(-c2nc3cc(F)ccc3n3cccc23)cc1

IC50 [1]: > 100 µM
Structure (SMILES): CN(C)c1ccc(-c2nc3cc(F)c(F)cc3n3cccc23)cc1

Imax [3]: 91%
Structure (SMILES): CN(C)c1ccc(-c2nc3cc(O)ccc3n3cccc23)cc1

Imax [3]: 67%
Structure (SMILES): COc1ccc2c(c1)nc(-c1ccc(N(C)C)cc1)c1cccn12
